Results reported in paper PMC9482816 (Journal of medicinal chemistry, 2022).
“Also recorded” adds a separate entry of the source.

Key:
[1] = system: H3K9me2 level in MDA-MB-231 cells; assay: Western blot analysis for H3K9me2 in MDA-MB-231 cells; format: cell-based; conditions: 0.2, 1, or 5 μM for 24, 48, or 72 h
[2] = system: H3K9me2 level in K562 cells; assay: Western blot analysis for H3K9me2 in K562 cells; format: cell-based; conditions: treated for 48 h
G9a [3] = biological target: T1, G9a (Homo sapiens, UniProt Q96KQ7); assay: Mass spectrometry based analysis of G9a-inhibitor adduct formation; format: binding; conditions: for covalent modification of G9a (MS-based analysis, in words): after 1 h of incubation
T1 sequence (Q96KQ7 913-1193): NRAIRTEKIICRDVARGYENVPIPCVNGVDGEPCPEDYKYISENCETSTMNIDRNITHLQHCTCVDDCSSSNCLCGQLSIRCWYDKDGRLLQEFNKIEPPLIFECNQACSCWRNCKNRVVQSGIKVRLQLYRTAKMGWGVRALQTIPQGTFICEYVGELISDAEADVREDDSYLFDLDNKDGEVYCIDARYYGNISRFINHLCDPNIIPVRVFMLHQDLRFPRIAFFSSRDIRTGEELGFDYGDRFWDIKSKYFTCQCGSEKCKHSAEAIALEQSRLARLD
Outline: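 Purified human G9a catalytic domain (residues 913–1193), 5 μM in 50 mM Tris-HCl pH 7.5, 150 mM NaCl, incubated 1 h at room temperature with 50 μM test compound or DMSO. Intact protein analysed by electrospray LC/TOF mass spectrometry. Protein–inhibitor adduct quantified from the mass shift over unmodified G9a (34 314 Da).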

MDA-MB-231 cells = assay: Cytotoxicity assay; format: cell-based; conditions: 3 days, CCK-8 (Figure S2)
Outline: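 MDA-MB-231 cells are seeded at 1 × 10^4 cells per well and exposed to test compound at various concentrations for 3 days. Viability is read with CCK-8 following the kit protocol. Values are plotted from triplicate experiments.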

GLP [4] = biological target: T2, GLP (Homo sapiens, UniProt Q9H9B1); assay: Radioactivity-based scintillation proximity biochemical assay, GLP; conditions: preincubation 5, 15, 45 min
T2 sequence (Q9H9B1 1-1298): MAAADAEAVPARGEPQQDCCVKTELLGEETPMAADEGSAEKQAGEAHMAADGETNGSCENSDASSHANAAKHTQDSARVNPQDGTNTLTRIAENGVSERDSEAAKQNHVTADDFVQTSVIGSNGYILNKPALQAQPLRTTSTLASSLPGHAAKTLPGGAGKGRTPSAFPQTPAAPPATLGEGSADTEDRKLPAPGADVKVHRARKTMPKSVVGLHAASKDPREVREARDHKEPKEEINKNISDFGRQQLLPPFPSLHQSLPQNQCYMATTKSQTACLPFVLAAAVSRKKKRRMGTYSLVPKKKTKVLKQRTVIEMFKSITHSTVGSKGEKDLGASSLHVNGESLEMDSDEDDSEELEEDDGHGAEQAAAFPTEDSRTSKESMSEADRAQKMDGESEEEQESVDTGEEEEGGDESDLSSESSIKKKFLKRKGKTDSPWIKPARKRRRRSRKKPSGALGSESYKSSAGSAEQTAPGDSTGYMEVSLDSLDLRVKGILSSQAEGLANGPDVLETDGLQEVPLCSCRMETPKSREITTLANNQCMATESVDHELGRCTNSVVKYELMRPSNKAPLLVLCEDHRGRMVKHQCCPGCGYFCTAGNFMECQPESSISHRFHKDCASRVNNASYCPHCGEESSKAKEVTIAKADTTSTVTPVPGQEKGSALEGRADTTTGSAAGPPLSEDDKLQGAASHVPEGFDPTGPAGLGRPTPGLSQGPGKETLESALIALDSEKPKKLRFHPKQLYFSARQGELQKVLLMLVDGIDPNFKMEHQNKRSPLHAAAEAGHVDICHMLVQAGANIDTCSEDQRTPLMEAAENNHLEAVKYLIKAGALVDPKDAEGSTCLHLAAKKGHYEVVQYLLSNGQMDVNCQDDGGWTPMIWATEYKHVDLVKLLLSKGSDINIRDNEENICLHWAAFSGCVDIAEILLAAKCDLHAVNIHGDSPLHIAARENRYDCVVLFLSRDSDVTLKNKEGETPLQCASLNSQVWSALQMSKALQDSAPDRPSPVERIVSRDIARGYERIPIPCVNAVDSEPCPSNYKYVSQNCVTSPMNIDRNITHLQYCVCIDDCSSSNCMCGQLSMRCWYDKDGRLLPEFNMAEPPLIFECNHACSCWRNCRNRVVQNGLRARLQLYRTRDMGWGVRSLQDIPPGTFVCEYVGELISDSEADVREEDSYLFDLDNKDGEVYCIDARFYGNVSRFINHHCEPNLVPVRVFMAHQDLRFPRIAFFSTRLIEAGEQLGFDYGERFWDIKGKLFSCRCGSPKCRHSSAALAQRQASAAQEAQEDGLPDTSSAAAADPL
Outline: (§1)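 Tritiated methyl transfer from SAM to H3 peptide, read by scintillation proximity. Enzymes are recombinant human catalytic domains: G9a (913–1193) and GLP (982–1266), each at 5 nM. Substrate is H3 peptide at 0.05 μM and SAM cofactor at 1 μM. Test compound is preincubated with enzyme for 5, 15 or 45 min. Run by a contract lab in four replicates.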

G9a [5] = biological target: T3, G9a (Homo sapiens, UniProt Q96KQ7); assay: Radioactivity-based scintillation proximity biochemical assay, G9a; conditions: preincubation 5, 15, 45 min
T3 sequence (Q96KQ7 1-1210): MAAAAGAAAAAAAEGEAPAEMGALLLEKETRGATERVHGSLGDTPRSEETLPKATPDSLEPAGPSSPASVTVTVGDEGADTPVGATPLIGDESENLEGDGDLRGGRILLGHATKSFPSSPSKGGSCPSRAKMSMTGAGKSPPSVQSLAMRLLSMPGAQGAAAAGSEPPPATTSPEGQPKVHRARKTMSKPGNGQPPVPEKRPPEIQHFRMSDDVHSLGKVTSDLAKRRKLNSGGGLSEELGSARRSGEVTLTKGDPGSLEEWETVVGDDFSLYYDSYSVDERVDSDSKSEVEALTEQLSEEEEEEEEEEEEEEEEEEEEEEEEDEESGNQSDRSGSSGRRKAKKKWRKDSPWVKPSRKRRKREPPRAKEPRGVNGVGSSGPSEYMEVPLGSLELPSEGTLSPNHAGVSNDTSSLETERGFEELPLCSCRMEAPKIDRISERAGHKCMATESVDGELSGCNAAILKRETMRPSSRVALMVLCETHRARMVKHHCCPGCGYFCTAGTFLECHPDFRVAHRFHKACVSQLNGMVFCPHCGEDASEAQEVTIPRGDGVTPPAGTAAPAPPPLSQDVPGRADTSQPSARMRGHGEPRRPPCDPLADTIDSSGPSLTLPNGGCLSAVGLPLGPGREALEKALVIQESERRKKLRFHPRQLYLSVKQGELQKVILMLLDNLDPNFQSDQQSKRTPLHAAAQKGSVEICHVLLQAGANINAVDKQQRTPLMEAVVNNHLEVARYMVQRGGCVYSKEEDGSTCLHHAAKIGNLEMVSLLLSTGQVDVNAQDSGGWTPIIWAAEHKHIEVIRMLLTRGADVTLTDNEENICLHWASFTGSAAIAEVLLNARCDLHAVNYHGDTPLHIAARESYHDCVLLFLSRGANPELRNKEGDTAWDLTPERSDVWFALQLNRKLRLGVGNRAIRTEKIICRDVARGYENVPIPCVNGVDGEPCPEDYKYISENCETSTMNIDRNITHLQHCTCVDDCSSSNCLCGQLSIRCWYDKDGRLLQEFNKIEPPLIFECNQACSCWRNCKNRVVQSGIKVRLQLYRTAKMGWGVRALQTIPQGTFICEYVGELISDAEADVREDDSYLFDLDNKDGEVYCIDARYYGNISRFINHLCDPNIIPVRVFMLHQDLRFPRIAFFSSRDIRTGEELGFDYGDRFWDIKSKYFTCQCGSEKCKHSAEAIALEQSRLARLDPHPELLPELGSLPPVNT
Outline: as §1

[6] = system: 21 other methyltransferases (PKMTs and PRMTs); assay: Selectivity assays against other methyltransferases; format: biochemical; conditions: compound at 1 μM; any of the 21 enzymes
Outline: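 Radioactivity-based scintillation proximity format that follows transfer of the 3H-labelled methyl group from SAM to substrate. Test compound at 1 μM, run in duplicate against each methyltransferase. Inhibition expressed as percentage of control enzyme activity.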

GLP [7] = biological target: T4, GLP (Homo sapiens, UniProt Q9H9B1); assay: Isothermal titration calorimetry; format: binding; conditions: ITC
T4 sequence (Q9H9B1 982-1266): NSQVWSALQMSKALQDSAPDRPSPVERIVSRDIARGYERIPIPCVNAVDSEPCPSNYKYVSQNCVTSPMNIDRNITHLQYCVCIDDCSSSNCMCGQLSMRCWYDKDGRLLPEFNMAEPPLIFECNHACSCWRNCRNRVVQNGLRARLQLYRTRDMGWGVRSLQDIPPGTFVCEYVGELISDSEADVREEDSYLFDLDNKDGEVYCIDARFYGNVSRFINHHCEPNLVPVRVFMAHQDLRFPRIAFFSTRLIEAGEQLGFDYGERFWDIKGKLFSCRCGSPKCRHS

| Compound | reduction of H3K9me2 level in MDA-MB-231 cells [1] | reduction of H3K9me2 level in K562 cells [2] | covalent modification of G9a (MS-based analysis, in words) (G9a [3]) | inhibition of cell growth in MDA-MB-231 cells (MDA-MB-231 cells) | inhibitory activity against GLP with preincubation time (GLP [4]) | inhibition of G9a compared to GLP (G9a [5]) | inhibitory activity against G9a with preincubation time (G9a [5]) | inhibition effect against 21 PKMTs and PRMTs [6] [%] | fold improved binding affinity to GLP compared to UNC0642 (GLP [7]) [fold] | rate of G9a adduct formation compared to GLP adduct (G9a [3]; mass spectrometry, 0-120 min, 5 μM G9a or GLP, 50 μM compound) |
| --- | --- | --- | --- | --- | --- | --- | --- | --- | --- | --- |
| C=CC(=O)Nc1nc(NC2CCN(C(C)C)CC2)c2cc(OC)c(OCCCN3CCCC3)cc2n1 [Compound 1, N-(4-((1-Isopropylpiperidin-4-yl)amino)-6-methoxy-7-(3-(pyrrolidin-1-yl)propoxy)-quinazolin-2-yl)acrylamide] | slightly lower potency than UNC0642 and compound 9 | reduced the H3K9me2 level in K562 cells |  |  |  |  |  |  |  |  |
| C=CC(=O)N(C)c1nc(NC2CCN(C(C)C)CC2)c2cc(OC)c(OCCCN3CCCC3)cc2n1 [Compound 6, N-(4-((1-Isopropylpiperidin-4-yl)amino)-6-methoxy-7-(3-(pyrrolidin-1-yl)propoxy)-quinazolin-2-yl)-N-methylacrylamide] |  |  | completely lost its ability to covalently modify G9a |  |  |  |  |  |  |  |
| C=CC(=O)Nc1cc(NC2CCN(C(C)C)CC2)c2cc(OC)c(OCCCN3CCCC3)cc2n1 [Compound 8, N-(4-((1-Isopropylpiperidin-4-yl)amino)-6-methoxy-7-(3-(pyrrolidin-1-yl)propoxy)quinolin-2-yl)acrylamide] | effectively reduced the H3K9me2 mark in a concentration- and time-dependent manner; also recorded: improved potency compared to UNC0642 and compound 9 | reduced the H3K9me2 level in K562 cells; also recorded: much better potency compared to compound 1 and slightly better potency compared to UNC0642 |  | more effective than compound 1 and UNC0642 in suppressing the growth of MDA-MB-231 cells | improved inhibitory activity against G9a and GLP with increased preincubation time | more effectively inhibited G9a than GLP at all three time points | improved inhibitory activity against G9a and GLP with increased preincubation time | ≤ 50 | 1.3 | faster than that of the GLP–compound 8 adduct |
| CCC(=O)Nc1cc(NC2CCN(C(C)C)CC2)c2cc(OC)c(OCCCN3CCCC3)cc2n1 [Compound 9, N-(4-((1-Isopropylpiperidin-4-yl)amino)-6-methoxy-7-(3-(pyrrolidin-1-yl)propoxy)quinolin-2-yl)propionamide] | displayed some cellular potency as a reversible inhibitor but was not as potent as compound 8 |  | did not covalently modify G9a |  |  |  |  |  |  |  |
